Experimental data: the RNAGym collection of RNA variant scans (doi:10.1126/science.aae0568)
Variants at the floor of the assay were thinned out.

B1: tRNA (parent)
chain: GUUCCGUUGGCGUAAUGGUAACGCGUCUCCCUCCUAAGGAGAAGACUGCGGGUUCGAGUCCCGUACGGAACG

Variants of: B1
Experiment: yeast fitness relative to wild type (ratio to wild type); higher = fitter; tRNA-Arg(CCU), competitive growth, 37 C, YPD
Summary of the method: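 Changes in genotype frequencies gave Darwinian fitness relative to wild type. Frequencies were read by 100-nucleotide paired-end sequencing of gene amplicons before and after pooled Saccharomyces cerevisiae strains, carrying tRNA-Arg(CCU) gene variants at the native locus, were competed in YPD at 37°C for 24 hours in six replicates. A genotype was kept only with ≥ 100 starting reads, and estimates < 0.5 were set to 0.5.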

| Variant | yeast fitness |
| --- | --- |
| U26C A36C A45G U54C | ≤ 0.5 |
| G25A U28C | 0.891 |
| U26C A40G C66U | 0.563 |
| G25A C31G A45U C61U | 0.727 |
| U26A G38C U47A C49A | ≤ 0.5 |
| G25C C29G C33U G39U A57U | ≤ 0.5 |
| C27G C61U A69U | 0.532 |
| U26A A36G A70U | 0.584 |
| U26A C29A C31G A65C | 0.566 |
| C27G G44C A45G | 0.53 |
| C27G U28A C30G C31U | 0.51 |
| U26G C29A | 0.578 |
| C27G U32G A42C C66U | ≤ 0.5 |
| C27A C31U | 0.941 |
| U26A U35G A37U A70G | ≤ 0.5 |
| U26G U28A A43G C49U C61U G67A | ≤ 0.5 |
| G25A U35C A43G | ≤ 0.5 |
| C27A G44C | 0.782 |
| U26G C33G G50C | ≤ 0.5 |
| C27G G44C | 0.569 |
| C27A A37U C49U C55U C60G A65C | ≤ 0.5 |
| C27A G39C C46A | ≤ 0.5 |
| U26A A40U A65C | 0.662 |
| G25C C29A G52A | 0.505 |

| Variant | yeast fitness |
| --- | --- |
| C27A C33G G39A C49G | ≤ 0.5 |
| U26G A37U G51A | ≤ 0.5 |
| G25C C27G U35C | ≤ 0.5 |
| C27A U59C A69U | 0.713 |
| U26C A45G C55A C66U | 0.701 |
| U26A C29G A43G A45U A65U | ≤ 0.5 |
| C27U A42U A43U U47C | 0.577 |
| G25C C33U U47G C49U G52C | ≤ 0.5 |
| U26C C27U C62U | 0.754 |
| C27A C49U C61A | ≤ 0.5 |
| G25C C34U G41A C49G A69C | ≤ 0.5 |
| G25A C49A G68C | ≤ 0.5 |
| G25C C31G C34G G41A C61U A69U | ≤ 0.5 |
| G25A U28G G58A C66G | 0.61 |
| G25C A65U | 1.03 |
| C27G A42G C60A | ≤ 0.5 |
| U26A A70U | 0.876 |
| G25U U64G | 0.788 |
| U26A C60U | 0.744 |
| G25A C34A A36C G51C | ≤ 0.5 |
| C27A C61U C66U | ≤ 0.5 |
| G25A C31U A37C G52C | ≤ 0.5 |
| U26C C46U C62U | 0.718 |
| G25C C31U C46U | 0.684 |

| Variant | yeast fitness |
| --- | --- |
| C27G U28A A65U | ≤ 0.5 |
| G25A U28A C61U G67C | ≤ 0.5 |
| U26G C27A | 0.647 |
| G25C U53A C55U | ≤ 0.5 |
| U26A A37G C66A | ≤ 0.5 |
| C27A A45U G52A | ≤ 0.5 |
| C27A C46A A69G | 0.582 |
| C27G A42U G48A | ≤ 0.5 |
| U26C C61U | 0.956 |
| G25A C34G G67A | ≤ 0.5 |
| C27G U28A C30G C31U C60A A70C | ≤ 0.5 |
| U26A C49G | 0.616 |
| U26A C49U | 0.865 |
| C27G C61U | 0.594 |
| U26A C55U | 0.65 |
| C27A A36C A42U | ≤ 0.5 |
| U26C A42G | 1.08 |
| C27G U64C | 0.693 |
| U26C A42G G67U | 0.647 |
| C27A G39C C55G A70C | ≤ 0.5 |
| G25C C29A G52A A65G | ≤ 0.5 |
| G25A C49G | 0.981 |
| C27A A37U A70U | 0.548 |
| U26C C29G A43U | ≤ 0.5 |

| Variant | yeast fitness |
| --- | --- |
| C27A A43C A69C | 0.748 |
| C27G U32A U54G | ≤ 0.5 |
| C27G A37C A57C | ≤ 0.5 |
| U26C U59C | 0.793 |
| U26C U59A | 0.882 |
| C27A G38C | 0.609 |
| G25C A40C G68C | 0.645 |
| U26G C46G C61U | 0.824 |
| C27A C62G A65U | ≤ 0.5 |
| C27G C31G A43C | 0.545 |
| U26G G67C | 0.644 |
| C27U A40G G44A C62A | 0.51 |
| C27U A40G G44A C62U | ≤ 0.5 |
| U26G C66U | 0.862 |
| C27G U54C | ≤ 0.5 |
| C27G U59C C66G | ≤ 0.5 |
| C27A C31G G44C | ≤ 0.5 |
| C27U A40G U64A | ≤ 0.5 |
| C27U A40G U64C | 0.602 |
| U26C A43U G50A G68A | ≤ 0.5 |
| U26A C30A C34A G48C A70U | ≤ 0.5 |
| C27A C66G A70C | ≤ 0.5 |
| U26C C30G C34U C49U | 0.51 |
| U26A C49G G67C | ≤ 0.5 |

| Variant | yeast fitness |
| --- | --- |
| G25C C27A | 0.678 |
| C27A A37C G52A U59A | ≤ 0.5 |
| G25A G41A C60G C62G A65G | ≤ 0.5 |
| C27A G41C A43C G48A C66U | 0.546 |
| U26A U28A C31U G63C | ≤ 0.5 |
| C27A C31U C60G | ≤ 0.5 |
| C27A A43C U54C | 0.624 |
| G25C U32G G41A | 0.565 |
| U26G A36G | 0.914 |
| C27A U32A U59C | ≤ 0.5 |
| G25C C33U C49A U53A G67A | ≤ 0.5 |
| U26C A45G A69U | 0.647 |
| U26A C27U U59C A65G | 0.65 |
| G25C U26G C60U C62G U64A A69U | ≤ 0.5 |
| U26A A36C | ≤ 0.5 |
| U26C C27U U54G G56A | 0.54 |
| C27A G39C A57U A70U | ≤ 0.5 |
| G25A G56C | 0.711 |
| C27G C62U | 0.688 |
| C27A C31A G52A G58C | ≤ 0.5 |
| U26A C27A U54C | ≤ 0.5 |
| G25C G50C | 0.627 |
| U26A C46U G50C U54A | 0.579 |
| U26A C30U C31U A37C G48A | ≤ 0.5 |

| Variant | yeast fitness |
| --- | --- |
| U26A U28A C31U G56A C66G | ≤ 0.5 |
| G25C C31U A69U | 0.77 |
| G25A U28G C33G A45C | ≤ 0.5 |
| U26C C62A | 0.762 |
| U26C G38C | 0.717 |
| U26C C33G U59C | 0.515 |
| U26G G52A | 0.816 |
| U26A C31U A57G | 0.742 |
| G25A U32C | 0.832 |
| U26G G48A | 1.08 |
| U26G G48C | 0.805 |
| C27G A36C C46U G51C | 0.54 |
| C27G C30A C34G A45G C62U A69G | ≤ 0.5 |
| U26A C34U C49G | ≤ 0.5 |
| C27G A36C | ≤ 0.5 |
| U26A U28C C30G C62A | ≤ 0.5 |
| U26A C27A C31U | ≤ 0.5 |
| C27G U59G G68C | 0.582 |
| G25C U59A | 0.804 |
| U26A C34A | 0.592 |
| C27G C33U | 0.592 |
| C27G C29G C30U | ≤ 0.5 |
| C27G G58C U59C G63A | ≤ 0.5 |
| C27G C31A A57U | 0.573 |

| Variant | yeast fitness |
| --- | --- |
| C27G A45C C49U G52A U59C | 0.6 |
| C27A G39A A42C G48C C60U | ≤ 0.5 |
| C27G C30G C31U A42G U54C | ≤ 0.5 |
| U26G C33G U35A C55U A65C | ≤ 0.5 |
| C27G C49A A70U | ≤ 0.5 |
| C27G C62U A65U | 0.554 |
| U26A C49U A57U | ≤ 0.5 |
| U26A G48A C49G A70U | ≤ 0.5 |
| C27A U35A A43U | ≤ 0.5 |
| G25A G39A | 0.973 |
| U26C C27A | 0.859 |
| C27G C49A G52C C60U | ≤ 0.5 |
| U26A U32C U53A | ≤ 0.5 |
| C27A C30G G41C C61G C62U A69U | 0.557 |
| U26C C31U A43G G63A | 0.611 |
| U26A C30A | 0.768 |
| U26A G39U A45C | ≤ 0.5 |
| C27G U47C A70U | 0.545 |
| G25C U28A G51A | 0.604 |
| U26C A69C | 0.885 |
| C27G A45U | 0.656 |
| U26G C49A | 0.703 |
| U26G C49G | 0.851 |
